Test results reported in ChEMBL document CHEMBL1821598, “Synthesis, structure-activity relationship and biological evaluation of anticancer activity for novel N-substituted sophoridinic acid derivatives” (Bioorg Med Chem Lett, 2011).
In brackets after ≈: the same amount, converted by molar mass. Blank lines part the entries; values can stand above or below the molecule they belong to. Activity calls are given as the source filed them. The calls are words filed in the database; no cut-off is given here.

Experiments:
HepG2 [1] = assay: Inhibition of cell proliferation of human HepG2 cells at 30 ug/mL after 48 hrs by Sulforhodamine B assay; assay type: functional; conditions: HepG2, 48 h
Procedure, shortened: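 HepG2 cells exposed to test compounds at 30 μg/mL for 48 h. HCPT at 30 μg/mL was the positive control. Proliferation was read by SRB and reported as % inhibition. Values are mean ± SD of three separate experiments.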

HepG2 [2] = assay: Cytotoxicity against human HepG2 cells after 48 hrs by Sulforhodamine B assay; assay type: functional, cell-based; conditions: for IC50: HepG2, 48 h
Procedure, shortened: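 HepG2 cells treated at a series of concentrations for 48 h. Cell death was read by sulforhodamine B staining.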

[3] = biological target: T1, DNA topoisomerase 1 (Homo sapiens) (UniProt P11387); assay: Inhibition of DNA topoisomerase 1 using DNA substrate after 0.5 hrs by gel electrophoresis
T1 sequence (whole entry): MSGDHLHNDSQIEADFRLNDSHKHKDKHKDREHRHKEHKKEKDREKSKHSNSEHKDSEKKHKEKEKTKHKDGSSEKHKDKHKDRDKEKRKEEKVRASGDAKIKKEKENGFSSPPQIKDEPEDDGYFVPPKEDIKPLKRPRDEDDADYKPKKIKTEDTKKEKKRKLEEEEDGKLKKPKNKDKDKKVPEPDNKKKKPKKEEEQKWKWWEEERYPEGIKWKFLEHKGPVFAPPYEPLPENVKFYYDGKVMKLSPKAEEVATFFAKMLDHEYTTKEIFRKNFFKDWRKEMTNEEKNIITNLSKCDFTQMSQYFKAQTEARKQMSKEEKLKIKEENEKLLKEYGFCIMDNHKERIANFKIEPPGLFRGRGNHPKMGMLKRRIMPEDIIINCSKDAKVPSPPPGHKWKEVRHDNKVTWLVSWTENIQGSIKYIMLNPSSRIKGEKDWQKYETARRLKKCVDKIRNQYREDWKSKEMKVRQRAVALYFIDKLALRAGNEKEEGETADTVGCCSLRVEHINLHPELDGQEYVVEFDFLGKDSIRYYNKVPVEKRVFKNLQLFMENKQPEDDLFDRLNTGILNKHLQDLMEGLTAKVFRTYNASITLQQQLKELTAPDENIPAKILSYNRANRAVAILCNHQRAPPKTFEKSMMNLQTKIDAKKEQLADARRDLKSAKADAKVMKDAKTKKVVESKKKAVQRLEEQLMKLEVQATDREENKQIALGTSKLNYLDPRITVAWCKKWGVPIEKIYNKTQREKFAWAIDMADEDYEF
Procedure, shortened: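 Run over a range of concentrations, with HCPT as positive control.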

[4] = Inhibition of cell proliferation of human […] cells at 30 ug/mL after 48 hrs by Sulforhodamine B assay; assay type: functional
Procedure, shortened: (§1)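 Human tumor cell lines were treated at 30 μg/mL for 48 h. Antiproliferative activity was measured by SRB assay.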

A549 = assay: Inhibition of cell proliferation of human A549 cells at 30 ug/mL after 48 hrs by Sulforhodamine B assay; assay type: functional; conditions: A549, 48 h; procedure, shortened: as §1
MCF7 = assay: Inhibition of cell proliferation of human MCF7 cells at 30 ug/mL after 48 hrs by Sulforhodamine B assay; assay type: functional; conditions: MCF7, 48 h; procedure, shortened: as §1
HepG2 [5] = assay: Cell cycle arrest in human HepG2 cells assessed as accumulation at G0/G1 phase at 20 ug/mL after 4 hrs by flow cytometry (Rvb= 63.1%); assay type: functional
Procedure, shortened: (§2)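 HepG2 cells incubated with or without compound at 20 μg/mL for 4, 12 or 24 h. Cell cycle distribution (G0/G1, S, G2/M) was read from DNA content by flow cytometry. Untreated cells served as control.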

HepG2 [6] = assay: Cell cycle arrest in human HepG2 cells assessed as accumulation at G0/G1 phase at 20 ug/mL after 12 hrs by flow cytometry (Rvb= 63.1%); assay type: functional; procedure, shortened: as §2
HepG2 [7] = assay: Cell cycle arrest in human HepG2 cells assessed as accumulation at G0/G1 phase at 20 ug/mL after 24 hrs by flow cytometry (Rvb= 63.1%); assay type: functional; procedure, shortened: as §2
HepG2 [8] = assay: Cell cycle arrest in human HepG2 cells assessed as accumulation at S phase at 20 ug/mL after 4 hrs by flow cytometry (Rvb= 25.4%); assay type: functional; procedure, shortened: as §2
HepG2 [9] = assay: Cell cycle arrest in human HepG2 cells assessed as accumulation at S phase at 20 ug/mL after 12 hrs by flow cytometry (Rvb= 25.4%); assay type: functional; procedure, shortened: as §2
HepG2 [10] = assay: Cell cycle arrest in human HepG2 cells assessed as accumulation at S phase at 20 ug/mL after 24 hrs by flow cytometry (Rvb= 25.4%); assay type: functional; procedure, shortened: as §2
HepG2 [11] = assay: Cell cycle arrest in human HepG2 cells assessed as accumulation at G2/M phase at 20 ug/mL after 4 hrs by flow cytometry (Rvb= 11.5%); assay type: functional; procedure, shortened: as §2
HepG2 [12] = assay: Cell cycle arrest in human HepG2 cells assessed as accumulation at G2/M phase at 20 ug/mL after 12 hrs by flow cytometry (Rvb= 11.5%); assay type: functional; procedure, shortened: as §2
HepG2 [13] = assay: Cell cycle arrest in human HepG2 cells assessed as accumulation at G2/M phase at 20 ug/mL after 24 hrs by flow cytometry (Rvb= 11.5%); assay type: functional; procedure, shortened: as §2
HepG2 [14] = assay: Induction of apoptosis in human HepG2 cells assessed as disappearance of nuclear membrane and appearance of apoptotic body at 20 ug/mL after 48 hrs by microscopy relative to control; assay type: functional, cell-based
Procedure, shortened: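 HepG2 cells untreated or treated at 20 μg/mL for 48 h. Cells were harvested onto slides and examined by microscopy for apoptotic morphology.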

SMILES: O=C(O)CCC[C@H]1[C@H]2CCCN3CCC[C@@H](CN1C(=O)c1ccc(F)cc1)[C@@H]23
inhibition at 30 µg/mL (HepG2 [1]): < 5%

SMILES: CC(C)(C)C(=O)N1C[C@@H]2CCCN3CCC[C@@H]([C@H]23)[C@@H]1CCCC(=O)O
inhibition (HepG2 [2]): Dose-dependent effect
IC50 (HepG2 [2]): 43.6 µg/mL (≈ 124 µM)
inhibition at 30 µg/mL (HepG2 [1]): 41.1%

SMILES: COc1cc(C(=O)N2C[C@@H]3CCCN4CCC[C@@H]([C@H]34)[C@@H]2CCCC(=O)O)cc(OC)c1OC
inhibition at 30 µg/mL (HepG2 [1]): 11.8%

SMILES: CC(=O)N1C[C@@H]2CCCN3CCC[C@@H]([C@H]23)[C@@H]1CCCC(=O)O
inhibition at 30 µg/mL (HepG2 [1]): 11.2%

SMILES: O=C1CCC[C@@H]2[C@H]3CCCN4CCC[C@H](CN12)[C@@H]34 [SOPHORIDINE]
inhibition at 30 µg/mL (HepG2 [1]): 13.8%
inhibition [3]: Active

SMILES: O=C(O)CCC[C@H]1[C@H]2CCCN3CCC[C@@H](CN1C(=O)OCc1ccccc1)[C@@H]23
inhibition at 30 µg/mL (HepG2 [1]): 8.4%

SMILES: Cc1ccc(C(=O)N2C[C@@H]3CCCN4CCC[C@@H]([C@H]34)[C@@H]2CCCC(=O)O)cc1
inhibition at 30 µg/mL (HepG2 [1]): 8.5%

SMILES: O=C(O)CCC[C@H]1[C@H]2CCCN3CCC[C@@H](CN1C(=O)c1ccc(F)c([N+](=O)[O-])c1)[C@@H]23
inhibition at 30 µg/mL (HepG2 [1]): 7.7%

SMILES: COc1ccc(CN2C[C@@H]3CCCN4CCC[C@@H]([C@H]34)[C@@H]2CCCC(=O)O)cc1
inhibition at 30 µg/mL (HepG2 [1]): < 5%

SMILES: O=C(O)CCC[C@H]1[C@H]2CCCN3CCC[C@@H](CN1C(=O)c1ccc4c(c1)OCO4)[C@@H]23
inhibition at 30 µg/mL (HepG2 [1]): 11.4%

SMILES: CC(Br)C(=O)N1C[C@@H]2CCCN3CCC[C@@H]([C@H]23)[C@@H]1CCCC(=O)O (stereo partly drawn)
inhibition at 30 µg/mL (HepG2 [1]): 15.6%

SMILES: CC[C@@]1(O)C(=O)OCc2c1cc1n(c2=O)Cc2cc3cc(O)ccc3nc2-1 [HYDROXYCAMPTOTHECIN]
inhibition at 30 µg/mL (HepG2 [1]): 92%

SMILES: Cc1ccc(CN2C[C@@H]3CCCN4CCC[C@@H]([C@H]34)[C@@H]2CCCC(=O)O)cc1
inhibition at 30 µg/mL (HepG2 [1]): < 5%

SMILES: Cc1c(C(=O)N2C[C@@H]3CCCN4CCC[C@@H]([C@H]34)[C@@H]2CCCC(=O)O)cccc1[N+](=O)[O-]
inhibition at 30 µg/mL (HepG2 [1]): 8.9%

SMILES: O=C(O)CCC[C@H]1[C@H]2CCCN3CCC[C@@H](CN1C(=O)c1cccc([N+](=O)[O-])c1)[C@@H]23
inhibition at 30 µg/mL (HepG2 [1]): < 5%

SMILES: O=C(O)CCC[C@@H]1NC[C@@H]2CCCN3CCC[C@H]1[C@H]23 [SOPHORIDINIC ACID]
inhibition at 30 µg/mL (HepG2 [1]): 10.3%

SMILES: O=C(O)CCC[C@H]1[C@H]2CCCN3CCC[C@@H](CN1S(=O)(=O)c1ccccc1)[C@@H]23
inhibition at 30 µg/mL (HepG2 [1]): < 5%

SMILES: O=C(O)CCC[C@H]1[C@H]2CCCN3CCC[C@@H](CN1C(=O)c1ccccc1)[C@@H]23
inhibition at 30 µg/mL (HepG2 [1]): < 5%

SMILES: COC(=O)N1C[C@@H]2CCCN3CCC[C@@H]([C@H]23)[C@@H]1CCCC(=O)O
inhibition at 30 µg/mL (HepG2 [1]): 7.8%

SMILES: CCOC(=O)N1C[C@@H]2CCCN3CCC[C@@H]([C@H]23)[C@@H]1CCCC(=O)O
inhibition at 30 µg/mL (HepG2 [1]): 19.9%

inhibition [3]: Active
SMILES: O=C(O)CCC[C@H]1[C@H]2CCCN3CCC[C@@H](CN1C(=O)CBr)[C@@H]23
inhibition (HepG2 [2]): Dose-dependent effect
IC50 (HepG2 [2]): 15.4 µg/mL (≈ 39.8 µM)
inhibition at 30 µg/mL (HepG2 [1]): 88%
inhibition at 30 µg/mL [4]: 68%
inhibition at 30 µg/mL (A549): 40%
inhibition at 30 µg/mL (MCF7): 73.3%
Activity (HepG2 [5]): 50.4%
Activity (HepG2 [6]): 53.8%
Activity (HepG2 [7]): 47.7%
Activity (HepG2 [8]): 40.2%
Activity (HepG2 [9]): 38.3%
Activity (HepG2 [10]): 41.8%
Activity (HepG2 [11]): 9.43%
Activity (HepG2 [12]): 7.88%
Activity (HepG2 [13]): 10.4%
Activity (HepG2 [14]): Active

SMILES: COc1ccc(C(=O)N2C[C@@H]3CCCN4CCC[C@@H]([C@H]34)[C@@H]2CCCC(=O)O)cc1[N+](=O)[O-]
inhibition at 30 µg/mL (HepG2 [1]): < 5%

SMILES: COc1ccc(C(=O)N2C[C@@H]3CCCN4CCC[C@@H]([C@H]34)[C@@H]2CCCC(=O)O)cc1
inhibition at 30 µg/mL (HepG2 [1]): < 5%

SMILES: Cc1ccc(S(=O)(=O)N2C[C@@H]3CCCN4CCC[C@@H]([C@H]34)[C@@H]2CCCC(=O)O)cc1
inhibition at 30 µg/mL (HepG2 [1]): 13.4%
